Experimental data: ChEMBL document CHEMBL3112392, “Cytotoxicity and DNA binding property of triphenylethylene-coumarin hybrids with two amino side chains” (Bioorg Med Chem Lett, 2014)
pIC50: −log10 of the molar value. The source made the active and inactive calls. The calls are words filed in the database; no cut-off is given here.

Key:
MCF7 = experiment: Cytotoxicity against human MCF7 cells after 48 hrs by MTT assay; format: functional, cell-based; conditions: for pIC50: MCF7, 48 h
Summary of the method: (§1)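 Antiproliferative screen in human tumour lines; IC50 values derived, with cisplatin as positive control.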

K562 = experiment: Cytotoxicity against human K562 cells after 48 hrs by MTT assay; format: functional, cell-based; conditions: for pIC50: K562, 48 h; summary of the method: as §1
[1] = Cytotoxicity against mouse skull osteoblasts at 100 uM after 48 hrs by MTT assay relative to control; format: cell-based; conditions: osteoblast
Summary of the method: (§2)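 Primary osteoblasts were isolated from newborn mouse skull and exposed to compounds at five concentrations for 48 h. Induced cell death was measured by MTT assay and expressed as % cytotoxicity.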

[2] = Cytotoxicity against mouse skull osteoblasts at 40 uM after 48 hrs by MTT assay relative to control; format: cell-based; conditions: osteoblast; summary of the method: as §2
[3] = Cytotoxicity against mouse skull osteoblasts at 20 uM after 48 hrs by MTT assay relative to control; format: cell-based; conditions: osteoblast; summary of the method: as §2
[4] = Cytotoxicity against mouse skull osteoblasts at 10 uM after 48 hrs by MTT assay relative to control; format: cell-based; conditions: osteoblast; summary of the method: as §2
[5] = Cytotoxicity against mouse skull osteoblasts at 1 uM after 48 hrs by MTT assay relative to control; format: cell-based; conditions: osteoblast; summary of the method: as §2
A549 = experiment: Cytotoxicity against human A549 cells after 48 hrs by MTT assay; format: functional, cell-based; conditions: A549, 48 h; summary of the method: as §1
HeLa = experiment: Cytotoxicity against human HeLa cells after 48 hrs by MTT assay; format: functional, cell-based; summary of the method: as §1
DNA [6] = experiment: Binding affinity to calf thymus DNA assessed as change in melting temperature at 5 uM after 10 mins by thermal denaturation assay; format: nucleic-acid assay; conditions: Bos taurus
DNA [7] = experiment: Binding affinity to calf thymus DNA assessed as melting temperature at 5 uM after 10 mins by thermal denaturation assay (reference value: 67 degC); format: nucleic-acid assay; conditions: Bos taurus
DNA [8] = experiment: Binding affinity to calf thymus DNA assessed as intercalation at 20 uM after 10 mins measured at 350 to 500 nm wavelength by circular dichroism spectroscopic analysis; format: nucleic-acid assay; conditions: Bos taurus
Summary of the method: (§3)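 Circular dichroism: spectra of Ct-DNA (5.0 × 10^-5 M) recorded with or without compound (2.0 × 10^-5 M). Buffer was 10 mM phosphate pH 7.4 with 50 mM NaCl and 2% DMSO, at 25 °C.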

DNA [9] = experiment: Binding affinity to calf thymus DNA assessed as decrease in intensity of negative band at 20 uM after 10 mins measured at 246 nm wavelength by circular dichroism spectroscopic analysis; format: nucleic-acid assay; conditions: Bos taurus; summary of the method: as §3
DNA [10] = experiment: Binding affinity to calf thymus DNA assessed as increase in intensity of positive band at 20 uM after 10 mins measured at 277 nm wavelength by circular dichroism spectroscopic analysis; format: nucleic-acid assay; conditions: Bos taurus; summary of the method: as §3
DNA [11] = experiment: Binding affinity to calf thymus DNA assessed as hyperchromicity at 10 uM after 10 mins by UV-vis spectrophotometric analysis; format: nucleic-acid assay; conditions: Bos taurus
Summary of the method: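 UV–vis absorption titration: 1.0 × 10^-5 M compound in 10 mM phosphate buffer pH 7.4 with 50 mM NaCl and 2% DMSO at 25 °C, with increasing Ct-DNA. Spectral changes were followed, and binding was fitted at the absorption maximum.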

DNA [12] = experiment: Binding affinity to calf thymus DNA after 10 mins by Stern-Volmer plot analysis; format: nucleic-acid assay; conditions: Bos taurus
Summary of the method: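 Fluorescence titration: 5.0 × 10^-5 M compound in 10 mM phosphate buffer pH 7.4 with 50 mM NaCl and 2% DMSO at 25 °C, Ct-DNA added stepwise. Excitation wavelength set per compound (318–339 nm); excitation and emission slits 10.0 nm; emission read near 455 nm. F/F0 plotted against Ct-DNA concentration and analysed by Stern–Volmer plot.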

Row | SMILES | Activity (MCF7) | Activity (K562) | Activity [1] [%] | Activity [2] [%] | Activity [3] [%] | Activity [4] [%] | Activity [5] [%] | pIC50 (MCF7) | pIC50 (K562) | pIC50 (A549) | pIC50 (HeLa) | ΔTm (DNA [6]) [°C] | Tm (DNA [7]) [°C] | Activity (DNA [8]) | Activity (DNA [9]) | Activity (DNA [10]) | Activity (DNA [11]) [%] | Kb (DNA [12])
1 | O=c1oc2cc(O)ccc2c(-c2ccccc2)c1-c1ccc(O)cc1 | inactive | inactive |  |  |  |  |  |  |  |  |  |  |  |  |  |  |  | 
2 | O=c1oc2ccccc2c(-c2ccc(OCCN3CCCC3)cc2)c1-c1ccc(OCCN2CCCC2)cc1 |  |  | 39.5 | 20.4 | 8.4 | -0.5 | 0.1 | 4.78 | 5.12 | 5.06 | 5.08 |  |  |  |  |  |  | 
3 | CN(C)CCOc1ccc(-c2c(-c3ccc(OCCN(C)C)cc3)c3ccccc3oc2=O)cc1 |  |  |  |  |  |  |  | 4.15 | 4.00 | < 4.00 | < 4.00 |  |  |  |  |  |  | 
4 | CN1CCN(CCOc2ccc(-c3c(-c4ccccc4)c4ccc(OCCN5CCN(C)CC5)cc4oc3=O)cc2)CC1 |  |  | 31.6 | 14.6 | 3.2 | 0.6 | -2.4 | 5.46 | 5.49 | 5.33 | 5.43 | 2.2 | 69.2 | Active | Active | Active | 8 | 5.2 ×10³ /M
5 | CN(C)CCOc1ccc(-c2c(-c3ccccc3)c3ccc(OCCN(C)C)cc3oc2=O)cc1 |  |  | 31.5 | 13.8 | 4.3 | -0.2 | -0.6 | 5.16 | 5.14 | 5.04 | 5.07 |  |  |  |  |  |  | 
6 | O=c1oc2cc(OCCN3CCOCC3)ccc2c(-c2ccccc2)c1-c1ccc(OCCN2CCOCC2)cc1 |  |  |  |  |  |  |  | < 4.00 | < 4.00 | < 4.00 | < 4.00 |  |  |  |  |  |  | 
7 | CCN(CC)CCOc1ccc(-c2c(-c3ccc(OCCN(CC)CC)cc3)c3ccccc3oc2=O)cc1 |  |  |  |  |  |  |  | 4.30 | 4.25 | 4.33 | 4.34 | 4.5 | 71.5 | Active | Active | Active | 17 | 1 ×10⁴ /M
8 | O=c1oc2cc(OCCN3CCCC3)ccc2c(-c2ccccc2)c1-c1ccc(OCCN2CCCC2)cc1 |  |  | 32.8 | 16.4 | 5.2 | -5.6 | -2.5 | 5.18 | 5.26 | 5.13 | 5.33 |  |  |  |  |  |  | 
9 | CN1CCN(CCOc2ccc(-c3c(-c4ccc(OCCN5CCN(C)CC5)cc4)c4ccccc4oc3=O)cc2)CC1 |  |  |  |  |  |  |  | 4.11 | 4.27 | 4.25 | 4.22 | 4 | 71 | Active | Active | Active | 17 | 1.4 ×10⁴ /M
10 | O=c1oc2cc(OCCN3CCCCC3)ccc2c(-c2ccccc2)c1-c1ccc(OCCN2CCCCC2)cc1 |  |  | 33.4 | 18.6 | 4.9 | 3.7 | -6.5 | 5.19 | 5.31 | 5.28 | 5.29 | 1.2 | 68.2 | Active | Active | Active | 6 | 7 ×10³ /M
11 | O=c1oc2ccccc2c(-c2ccc(OCCN3CCOCC3)cc2)c1-c1ccc(OCCN2CCOCC2)cc1 |  |  |  |  |  |  |  | < 4.00 | < 4.00 | < 4.00 | < 4.00 |  |  |  |  |  |  | 
12 | CCN(CC)CCOc1ccc(-c2c(-c3ccccc3)c3ccc(OCCN(CC)CC)cc3oc2=O)cc1 |  |  | 31.7 | 15.8 | 3.7 | -1.5 | -7.2 | 5.23 | 5.56 | 5.05 | 5.02 | 1.7 | 68.8 | Active | Active | Active | 8 | 6 ×10³ /M
13 | O=c1oc2ccccc2c(-c2ccc(OCCN3CCCCC3)cc2)c1-c1ccc(OCCN2CCCCC2)cc1 |  |  | 40.3 | 22.3 | 10.6 | 1.6 | -3.2 | 5.37 | 5.26 | 5.14 | 5.36 | 3 | 70 | Active | Active | Active | 16 | 1.2 ×10⁴ /M
14 | O=c1oc2ccccc2c(-c2ccc(O)cc2)c1-c1ccc(O)cc1 | inactive | inactive |  |  |  |  |  |  |  |  |  |  |  |  |  |  |  | 
